In brackets after ≈: the same amount, converted by molar mass.
Assays:
[1] = Ratio of the cytotoxicities against drug induced aerobic Walker cells and chinese hamster ovary fibroblast line AA8; assay type: functional
Procedure, shortened: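 IC50 in AA8 divided by IC50 in Walker 256 (WS) cells. Walker cells were seeded at 225 cells/0.15 mL with continuous aerobic drug exposure over 4 days, read by MTT. Ratios are interexperiment means.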

[2] = tested on: UV4; experiment: Tested for the product of drug concentration and exposure time required to reduce UV4 cell survival to 10% under hypoxic condition by clonogenic assay
[3] = Tested for hypersensitivity factor which is the ratio of cytotoxicities against aerobic UV4 cells and chinese hamster ovary fibroblast line AA8
[4] = tested on: CHO-AA8; experiment: Aerobic cytotoxicity was assessed in a growth inhibition assay using log phase cultures of the chinese hamster ovary fibroblast line AA8; assay type: functional, cell-based
Procedure, shortened: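 AA8 Chinese hamster ovary cells seeded at 200 cells/well, grown 24 h, then exposed 18 h to five 2-fold serial dilutions in duplicate. Drug washed out, cells grown a further 78 h, density read by methylene blue staining. IC50 = concentration giving 50% growth inhibition versus controls. Values are means ± SEM.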

[5] = Solubility (alpha-MEM culture medium, containing 5% fetal calf serum); assay type: physicochemical; conditions: alpha-MEM culture medium with 5% fetal calf serum; read-out: S
Procedure, shortened: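 Solubility (mM) in α-MEM with 5% fetal calf serum, measured at ambient temperature by UV spectroscopy.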

[6] = tested on: UV4; experiment: The ratio of the cytotoxicities against UV4 cell line in the air and N2 was measured using clonogenic assay; assay type: functional, Cricetulus griseus
Procedure, shortened: (§1)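 UV4 cells (10^6/mL, stirred 10 mL suspensions) were gassed with 5% CO2 in air or in N2 after 60 min pre-equilibration, with clonogenic survival sampled over time. Concentrations giving similar kill rates under each gas were chosen. Ratio = CT10(air)/CT10(N2). Mean ± SEM of separate experiments.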

[7] = The ratio of the cytotoxicities against UV4 cell line in the air and N2 was measured using clonogenic assay.; assay type: functional; procedure, shortened: as §1

Row | Structure (SMILES) | IC50 ratio [1] | CT10 [2] | IC50 ratio [3] | IC50 ([4]; Cricetulus griseus, CHO-AA8) | solubility [5] | CT10 ratio [6] | IC50 ([4]; cho-aa8) | CT10 ratio [7]
1 | NC(=O)c1cc(N(CCI)CCI)c([N+](=O)[O-])cc1[N+](=O)[O-] | 5.2 | 4.4 µM·h | 2.6 | 34 µM | 35 µM (≈ 18.7 µg/mL) | 42 | – | –
2 | NC(=O)c1cc(N(CCBr)CCBr)c([N+](=O)[O-])cc1[N+](=O)[O-] | 3.1 | 8 µM·h | 7.5 | 57 µM | 42 µM (≈ 18.5 µg/mL) | 20 | – | –
3 | O=C(NCC(O)CO)c1cc(N(CCCl)CCCl)c([N+](=O)[O-])cc1[N+](=O)[O-] (stereo not given) | 1.6 | 465 µM·h | 4.4 | 1930 µM | 7400 µM (≈ 3150 µg/mL) | 8.6 | – | –
4 | NC(=O)c1cc(N(CCCl)CCCl)c([N+](=O)[O-])cc1[N+](=O)[O-] | 4.1 | 95 µM·h | 6.8 | – | 190 µM (≈ 66.7 µg/mL) | 58 | 470 µM | –
5 | CS(=O)(=O)OCCN(CCOS(C)(=O)=O)c1cc(C(N)=O)c([N+](=O)[O-])cc1[N+](=O)[O-] | >3 | 70 µM·h | >4 | – | 530 µM (≈ 249 µg/mL) | 17 | – | –
6 | O=C(c1cc(N(CCCl)CCCl)c([N+](=O)[O-])cc1[N+](=O)[O-])N1CCOCC1 | 4.1 | 125 µM·h | 23 | 240 µM | 30 µM (≈ 12.6 µg/mL) | 1.3 | – | –
7 | O=C(O)CCNC(=O)c1cc(N(CCCl)CCCl)c([N+](=O)[O-])cc1[N+](=O)[O-] | 1.5 | 12000 µM·h | 1.1 | 6100 µM | 11000 µM (≈ 4660 µg/mL) | 2.3 | – | –
8 | CS(=O)(=O)OCCN(CCCl)c1cc(C(N)=O)c([N+](=O)[O-])cc1[N+](=O)[O-] | 6 | 48 µM·h | 13 | 945 µM | 840 µM (≈ 345 µg/mL) | – | – | 60
9 | C[N+](C)([O-])CCNC(=O)c1cc(N(CCCl)CCCl)c([N+](=O)[O-])cc1[N+](=O)[O-] | 2.3 | 4500 µM·h | 1.7 | 7290 µM | > 42000 µM | 8 | – | –
10 | NC(=S)c1cc(N(CCCl)CCCl)c([N+](=O)[O-])cc1[N+](=O)[O-] | >1 | 19 µM·h | >2 | > 25 µM | 38 µM (≈ 14 µg/mL) | >3 | – | –
11 | CS(=O)(=O)NS(=O)(=O)c1cc(N(CCCl)CCCl)c([N+](=O)[O-])cc1[N+](=O)[O-] | 1.5 | 980 µM·h | 1 | 466 µM | 32000 µM (≈ 14900 µg/mL) | 5.2 | – | –
12 | CN(C)CCNC(=O)c1cc(N(CCCl)CCCl)c([N+](=O)[O-])cc1[N+](=O)[O-] | 5.6 | 21 µM·h | 3.9 | 220 µM | 35000 µM (≈ 14800 µg/mL) | 60 | – | –
13 | O=C(NCCO)c1cc(N(CCCl)CCCl)c([N+](=O)[O-])cc1[N+](=O)[O-] | – | – | – | > 100 µM | 100 µM (≈ 39.5 µg/mL) | – | – | –
14 | N#Cc1cc(N(CCCl)CCCl)c([N+](=O)[O-])cc1[N+](=O)[O-] | 3.2 | 10 µM·h | 6.8 | 24 µM | 120 µM (≈ 40 µg/mL) | 8.5 | – | –
15 | NC(=O)c1cc(NCCCl)c([N+](=O)[O-])cc1[N+](=O)[O-] | 380 | – | 1.4 | 748 µM | – | – | – | –
16 | O=C(NCCN1CCOCC1)c1cc(N(CCCl)CCCl)c([N+](=O)[O-])cc1[N+](=O)[O-] | 3.7 | 83 µM·h | 3 | 920 µM | 4700 µM (≈ 2180 µg/mL) | 45 | – | –
17 | CCN(CCCl)c1cc(C(N)=O)c([N+](=O)[O-])cc1[N+](=O)[O-] | >1 | > 300 µM·h | – | > 97 µM | 160 µM (≈ 50.7 µg/mL) | – | – | –
18 | NS(=O)(=O)c1cc(N(CCCl)CCCl)c([N+](=O)[O-])cc1[N+](=O)[O-] | 1.7 | 5.7 µM·h | 1.5 | 2 µM | 160 µM (≈ 62 µg/mL) | 2.1 | – | –
19 | CNC(=O)c1cc(N(CCCl)CCCl)c([N+](=O)[O-])cc1[N+](=O)[O-] | – | > 360 µM·h | – | > 100 µM | 200 µM (≈ 73 µg/mL) | – | – | –
20 | CN(C)C(=O)c1cc(N(CCCl)CCCl)c([N+](=O)[O-])cc1[N+](=O)[O-] | <0.3 | 250 µM·h | 1.4 | 310 µM | 130 µM (≈ 49.3 µg/mL) | >20 | – | –
21 | O=C(O)c1cc(N(CCCl)CCCl)c([N+](=O)[O-])cc1[N+](=O)[O-] | 4.7 | 19000 µM·h | 1.4 | 10600 µM | 18000 µM (≈ 6340 µg/mL) | – | – | >1.2
22 | O=C(c1cc(N2CC2)c([N+](=O)[O-])cc1[N+](=O)[O-])N1CCOCC1 | 800 | 30 µM·h | 330 | 694 µM | – | 1.7 | – | –
23 | CCN(CCCl)c1cc(C(=O)NCCN(C)C)c([N+](=O)[O-])cc1[N+](=O)[O-] | 5 | 390 µM·h | 1.9 | 570 µM | > 38000 µM | 3.5 | – | –
24 | NC(=O)c1cc(N2CC2)c([N+](=O)[O-])cc1[N+](=O)[O-] [TRETAZICAR] | 37000 | 225 µM·h | 50 | 563 µM | 7900 µM (≈ 1990 µg/mL) | 3.6 | – | –
